Source: ChEMBL document CHEMBL3808372, “Identification of quinones as novel PIM1 kinase inhibitors” (Bioorg Med Chem Lett, 2016)
pIC50: −log10 of the molar value.

Experiments:
[1] = target: Casein kinase II (Homo sapiens) (UniProt P67870+P68400+P19784); test: Share of MOE computational kinase hits for CK2
[2] = target: Phosphatidylinositol 4,5-bisphosphate 3-kinase catalytic subunit alpha isoform (Homo sapiens) (UniProt P42336); test: Inhibition of human PIK3CA (108 to 1068 amino acid residues) assessed as enzyme activity at 10 uM by KINOMEScan assay; design: scale not given: the % may be the effect or the level left
In short: (§1)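 Single-concentration competition binding screen (KINOMEscan) across a 100-kinase panel at 10 μM. Primary binding read-out is reported as % of control: (test signal − positive-control signal)/(negative-control signal − positive-control signal) × 100. Lower values indicate stronger binding.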

[3] = target: Hepatocyte growth factor receptor (Homo sapiens) (UniProt P08581); test: Inhibition of human MET (1010 to 1367 amino acid residues) expressed in bacterial system assessed as enzyme activity at 10 uM by KINOMEScan assay; design: scale not given: the % may be the effect or the level left
In short: (§2)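 Commercial KINOMEscan binding panel of 100 kinases, test compound at 10 μM. Results are primary-screen binding interactions expressed as % Ctrl = (test compound signal − positive control signal)/(negative control signal − positive control signal) × 100. Lower % Ctrl means stronger binding.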

[4] = target: Serine/threonine-protein kinase Chk1 (Homo sapiens) (UniProt O14757); test: Inhibition of human CHEK1 (1 to 289 amino acid residues) assessed as enzyme activity at 10 uM by KINOMEScan assay expressed in bacterial system assessed as enzyme activity at 10 uM by KINOMEScan assay; design: scale not given: the % may be the effect or the level left
In short: (§3)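 Competition binding screen on a 100-kinase KINOMEscan panel, compound tested at a single 10 μM concentration. Primary binding read-out expressed as % Ctrl = (test compound signal − positive control signal)/(negative control signal − positive control signal) × 100, with lower values meaning stronger binding.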

[5] = target: Serine/threonine-protein kinase PAK 2 (Homo sapiens) (UniProt Q13177); test: Inhibition of human PAK2 (151 to 525 amino acid residues) expressed in bacterial system assessed as enzyme activity at 10 uM by KINOMEScan assay; design: scale not given: the % may be the effect or the level left
In short: as §3

[6] = target: Serine/threonine-protein kinase DCLK1 (Homo sapiens) (UniProt O15075); test: Inhibition of human DCAMKL1 (270 to 662 amino acid residues) assessed as enzyme activity at 10 uM by KINOMEScan assay; design: scale not given: the % may be the effect or the level left
In short: as §3

[7] = target: Mitogen-activated protein kinase 14 (Homo sapiens) (UniProt Q16539); test: Inhibition of full length human p38-alpha expressed in bacterial system assessed as enzyme activity at 10 uM by KINOMEScan assay; design: scale not given: the % may be the effect or the level left
Chain of Mitogen-activated protein kinase 14 (Homo sapiens) (Q16539 whole entry): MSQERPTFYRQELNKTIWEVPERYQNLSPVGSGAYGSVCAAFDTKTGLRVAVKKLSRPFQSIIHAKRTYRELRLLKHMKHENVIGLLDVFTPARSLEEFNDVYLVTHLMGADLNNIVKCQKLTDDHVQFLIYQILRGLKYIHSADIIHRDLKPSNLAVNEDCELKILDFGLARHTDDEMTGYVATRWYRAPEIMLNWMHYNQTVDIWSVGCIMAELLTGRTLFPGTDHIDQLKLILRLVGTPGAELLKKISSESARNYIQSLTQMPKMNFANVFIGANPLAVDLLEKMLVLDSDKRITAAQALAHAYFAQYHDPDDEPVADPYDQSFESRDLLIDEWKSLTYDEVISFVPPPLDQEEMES
In short: as §2

[8] = target: MAP/microtubule affinity-regulating kinase 3 (Homo sapiens) (UniProt P27448); test: Inhibition of full length human MARK3 expressed in bacterial system assessed as enzyme activity at 10 uM by KINOMEScan assay; design: scale not given: the % may be the effect or the level left
In short: as §2

[9] = target: Insulin-like growth factor 1 receptor (Homo sapiens) (UniProt P08069); test: Inhibition of human IGF1R (972 to 1294 amino acid residues) assessed as enzyme activity at 10 uM by KINOMEScan assay expressed in bacterial system assessed as enzyme activity at 10 uM by KINOMEScan assay; design: scale not given: the % may be the effect or the level left
Chain of Insulin-like growth factor 1 receptor (Homo sapiens) (P08069 31-736 limits assumed): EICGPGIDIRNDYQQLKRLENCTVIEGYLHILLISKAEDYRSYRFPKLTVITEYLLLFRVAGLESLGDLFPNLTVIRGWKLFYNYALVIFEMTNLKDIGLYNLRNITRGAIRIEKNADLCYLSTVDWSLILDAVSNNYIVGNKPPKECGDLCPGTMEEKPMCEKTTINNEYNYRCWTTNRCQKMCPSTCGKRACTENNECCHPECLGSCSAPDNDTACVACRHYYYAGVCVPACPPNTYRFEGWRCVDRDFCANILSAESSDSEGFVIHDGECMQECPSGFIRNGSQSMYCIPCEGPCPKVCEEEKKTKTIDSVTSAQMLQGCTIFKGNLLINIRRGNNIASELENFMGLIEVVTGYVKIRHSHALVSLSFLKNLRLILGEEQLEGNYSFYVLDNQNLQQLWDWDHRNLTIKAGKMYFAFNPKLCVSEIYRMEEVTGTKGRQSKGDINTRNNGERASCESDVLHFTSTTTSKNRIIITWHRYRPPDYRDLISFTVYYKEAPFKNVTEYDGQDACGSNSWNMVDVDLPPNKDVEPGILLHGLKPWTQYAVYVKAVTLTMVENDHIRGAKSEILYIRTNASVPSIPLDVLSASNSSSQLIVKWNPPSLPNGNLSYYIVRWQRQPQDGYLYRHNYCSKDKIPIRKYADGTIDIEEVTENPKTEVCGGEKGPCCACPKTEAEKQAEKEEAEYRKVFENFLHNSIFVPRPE
Chain of Insulin-like growth factor 1 receptor (Homo sapiens) (P08069 741-1367 limits assumed): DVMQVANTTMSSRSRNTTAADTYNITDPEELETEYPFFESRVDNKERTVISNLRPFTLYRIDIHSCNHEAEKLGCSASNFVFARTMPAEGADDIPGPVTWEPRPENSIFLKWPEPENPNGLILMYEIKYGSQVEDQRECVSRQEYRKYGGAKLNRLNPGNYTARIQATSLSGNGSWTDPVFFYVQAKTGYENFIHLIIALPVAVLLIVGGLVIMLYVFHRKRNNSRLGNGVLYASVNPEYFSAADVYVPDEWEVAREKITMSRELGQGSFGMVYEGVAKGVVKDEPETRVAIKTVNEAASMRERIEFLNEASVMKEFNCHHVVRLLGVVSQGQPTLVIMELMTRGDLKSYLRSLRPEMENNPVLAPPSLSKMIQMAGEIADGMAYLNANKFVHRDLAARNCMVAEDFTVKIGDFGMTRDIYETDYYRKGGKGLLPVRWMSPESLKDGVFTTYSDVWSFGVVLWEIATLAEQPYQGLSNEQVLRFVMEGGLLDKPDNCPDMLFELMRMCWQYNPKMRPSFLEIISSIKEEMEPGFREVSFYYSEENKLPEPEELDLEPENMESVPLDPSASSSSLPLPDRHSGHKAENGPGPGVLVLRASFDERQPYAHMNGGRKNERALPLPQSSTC
In short: as §2

[10] = Cytotoxicity against human DU145 cells assessed as cell growth inhibition after 72 hrs by Alamar blue assay; assay type: functional, cell-based; conditions: DU-145, 72 h
[11] = target: Platelet-derived growth factor receptor alpha (Homo sapiens) (UniProt P16234); test: Inhibition of human PDGFRA (575 to 1002 amino acid residues) assessed as enzyme activity at 10 uM by KINOMEScan assay; design: scale not given: the % may be the effect or the level left
Chain of Platelet-derived growth factor receptor alpha (Homo sapiens) (P16234 whole entry, the tested form may be a part): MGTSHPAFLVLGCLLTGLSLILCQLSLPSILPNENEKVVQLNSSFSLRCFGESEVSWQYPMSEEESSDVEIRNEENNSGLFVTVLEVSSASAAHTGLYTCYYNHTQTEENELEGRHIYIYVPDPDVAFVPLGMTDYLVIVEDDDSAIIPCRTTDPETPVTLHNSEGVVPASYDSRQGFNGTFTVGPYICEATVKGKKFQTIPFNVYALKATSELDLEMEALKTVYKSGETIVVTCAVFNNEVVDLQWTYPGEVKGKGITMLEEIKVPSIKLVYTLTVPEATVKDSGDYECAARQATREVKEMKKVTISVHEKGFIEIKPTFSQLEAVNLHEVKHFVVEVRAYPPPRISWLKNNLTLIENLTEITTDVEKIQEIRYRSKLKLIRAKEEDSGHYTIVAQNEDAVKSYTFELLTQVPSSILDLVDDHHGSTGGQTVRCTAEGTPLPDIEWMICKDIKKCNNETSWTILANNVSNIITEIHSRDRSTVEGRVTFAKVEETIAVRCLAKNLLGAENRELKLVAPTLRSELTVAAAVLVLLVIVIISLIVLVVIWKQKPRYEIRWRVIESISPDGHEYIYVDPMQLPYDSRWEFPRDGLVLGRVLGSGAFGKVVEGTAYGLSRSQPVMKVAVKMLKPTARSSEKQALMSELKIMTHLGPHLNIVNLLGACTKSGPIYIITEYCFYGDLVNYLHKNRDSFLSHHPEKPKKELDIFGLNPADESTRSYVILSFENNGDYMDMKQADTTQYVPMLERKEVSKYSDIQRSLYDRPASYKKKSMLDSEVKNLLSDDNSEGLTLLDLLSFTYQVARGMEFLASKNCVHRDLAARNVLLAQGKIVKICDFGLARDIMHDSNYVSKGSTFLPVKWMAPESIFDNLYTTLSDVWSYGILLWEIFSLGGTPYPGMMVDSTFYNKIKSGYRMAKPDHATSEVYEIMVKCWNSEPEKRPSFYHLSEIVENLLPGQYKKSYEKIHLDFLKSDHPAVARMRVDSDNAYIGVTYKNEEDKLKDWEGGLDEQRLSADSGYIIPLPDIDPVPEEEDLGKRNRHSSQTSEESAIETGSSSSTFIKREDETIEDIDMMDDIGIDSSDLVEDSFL
In short: as §2

[12] = target: Mitogen-activated protein kinase 11 (Homo sapiens) (UniProt Q15759); test: Inhibition of full length human p38-beta expressed in bacterial system assessed as enzyme activity at 10 uM by KINOMEScan assay; design: scale not given: the % may be the effect or the level left
In short: as §3

[13] = target: Mitogen-activated protein kinase kinase kinase 4 (Homo sapiens) (UniProt Q9Y6R4); test: Inhibition of human MAP3K4 (1319 to 1608 amino acid residues) expressed in bacterial system assessed as enzyme activity at 10 uM by KINOMEScan assay; design: scale not given: the % may be the effect or the level left
In short: as §2

[14] = target: Vascular endothelial growth factor receptor 2 (Homo sapiens) (UniProt P35968); test: Inhibition of human VEGFR2 (787 to 1253 amino acid residues) assessed as enzyme activity at 10 uM by KINOMEScan assay; design: scale not given: the % may be the effect or the level left
In short: as §2

[15] = target: Bone morphogenetic protein receptor type-2 (Homo sapiens) (UniProt Q13873); test: Inhibition of human BMPR2 (179 to 526 amino acid residues) assessed as enzyme activity at 10 uM by KINOMEScan assay; design: scale not given: the % may be the effect or the level left
In short: as §3

[16] = target: Death-associated protein kinase 1 (Homo sapiens) (UniProt P53355); test: Share of MOE computational kinase hits for DAPK
Chain of Death-associated protein kinase 1 (Homo sapiens) (P53355 whole entry, looked up): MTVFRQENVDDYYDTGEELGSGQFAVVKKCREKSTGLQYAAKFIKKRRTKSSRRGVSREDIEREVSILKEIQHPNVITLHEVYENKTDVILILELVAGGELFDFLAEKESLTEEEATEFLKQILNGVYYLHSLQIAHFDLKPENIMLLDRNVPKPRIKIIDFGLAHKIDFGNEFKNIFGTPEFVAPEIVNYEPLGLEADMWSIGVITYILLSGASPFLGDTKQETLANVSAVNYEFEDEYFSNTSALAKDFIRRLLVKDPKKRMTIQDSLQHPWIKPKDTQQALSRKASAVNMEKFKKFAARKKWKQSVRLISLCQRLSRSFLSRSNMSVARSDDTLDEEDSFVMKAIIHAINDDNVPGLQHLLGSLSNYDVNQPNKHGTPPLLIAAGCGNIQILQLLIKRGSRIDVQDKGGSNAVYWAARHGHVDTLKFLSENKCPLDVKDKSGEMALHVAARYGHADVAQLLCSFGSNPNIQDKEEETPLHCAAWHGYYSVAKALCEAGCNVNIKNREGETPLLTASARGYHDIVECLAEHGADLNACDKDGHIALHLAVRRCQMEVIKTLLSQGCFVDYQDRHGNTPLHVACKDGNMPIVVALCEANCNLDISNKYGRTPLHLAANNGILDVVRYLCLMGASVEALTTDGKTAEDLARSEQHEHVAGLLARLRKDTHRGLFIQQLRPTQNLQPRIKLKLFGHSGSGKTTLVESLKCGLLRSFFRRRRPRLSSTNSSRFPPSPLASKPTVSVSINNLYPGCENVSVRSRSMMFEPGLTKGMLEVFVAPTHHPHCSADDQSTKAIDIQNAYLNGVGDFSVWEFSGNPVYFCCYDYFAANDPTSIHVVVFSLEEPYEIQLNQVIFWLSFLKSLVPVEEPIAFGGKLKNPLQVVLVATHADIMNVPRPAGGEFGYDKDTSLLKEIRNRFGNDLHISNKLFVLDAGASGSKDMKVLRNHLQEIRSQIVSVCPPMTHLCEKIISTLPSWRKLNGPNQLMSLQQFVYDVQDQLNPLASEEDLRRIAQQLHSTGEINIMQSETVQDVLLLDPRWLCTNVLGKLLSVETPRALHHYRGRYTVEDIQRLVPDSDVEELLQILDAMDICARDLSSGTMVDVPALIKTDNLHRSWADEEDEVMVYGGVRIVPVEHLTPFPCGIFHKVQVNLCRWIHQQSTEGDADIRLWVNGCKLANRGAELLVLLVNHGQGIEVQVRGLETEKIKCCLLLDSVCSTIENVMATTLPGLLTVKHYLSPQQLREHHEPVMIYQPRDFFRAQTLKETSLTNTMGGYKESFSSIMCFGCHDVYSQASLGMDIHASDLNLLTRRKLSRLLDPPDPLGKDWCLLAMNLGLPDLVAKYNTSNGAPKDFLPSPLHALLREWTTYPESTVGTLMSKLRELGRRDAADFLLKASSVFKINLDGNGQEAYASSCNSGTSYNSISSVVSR

[17] = target: Cyclin-dependent kinase (Homo sapiens) (UniProt P06493+P11802+P24941+Q00535+Q00534+P50613+Q00526+Q00536+Q07002+P49336+Q00537+P21127+Q96Q40+Q9BWU1+O94921+P50750+Q15131+Q14004+Q8IZL9+Q9NYV4); test: Share of MOE computational kinase hits for CDK
[18] = target: Mitogen-activated protein kinase 10 (Homo sapiens) (UniProt P53779); test: Inhibition of human JNK3 (28 to 422 amino acid residues) assessed as enzyme activity at 10 uM by KINOMEScan assay; design: scale not given: the % may be the effect or the level left
Chain of Mitogen-activated protein kinase 10 (Homo sapiens) (P53779 whole entry, the tested form may be a part): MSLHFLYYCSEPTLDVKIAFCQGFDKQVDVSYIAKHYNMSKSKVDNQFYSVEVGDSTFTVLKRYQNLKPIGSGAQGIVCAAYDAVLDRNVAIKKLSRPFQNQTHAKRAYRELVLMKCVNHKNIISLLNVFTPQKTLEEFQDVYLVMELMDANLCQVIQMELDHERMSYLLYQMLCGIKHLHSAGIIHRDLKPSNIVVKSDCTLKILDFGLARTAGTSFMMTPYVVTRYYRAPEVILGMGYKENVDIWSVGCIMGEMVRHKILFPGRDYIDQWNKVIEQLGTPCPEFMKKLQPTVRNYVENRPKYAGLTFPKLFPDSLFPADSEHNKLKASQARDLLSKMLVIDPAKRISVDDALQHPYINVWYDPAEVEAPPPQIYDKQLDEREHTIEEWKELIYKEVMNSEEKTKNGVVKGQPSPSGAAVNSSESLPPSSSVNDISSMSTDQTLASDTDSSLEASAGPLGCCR
In short: as §3

[19] = test system: Mast/stem cell growth factor receptor Kit (Homo sapiens), P10721 [V559D,T670I]; test: Inhibition of human KIT V559D/T670I mutant (545 to 952 amino acid residues) expressed in bacterial system assessed as enzyme activity at 10 uM by KINOMEScan assay; design: scale not given: the % may be the effect or the level left
In short: as §2

[20] = target: Proto-oncogene tyrosine-protein kinase Src (Homo sapiens) (UniProt P12931); test: Inhibition of SRC (unknown origin)
[21] = target: MAP kinase-activated protein kinase 2 (Homo sapiens) (UniProt P49137); test: Inhibition of human MAPKAPK2 (48 to 345 amino acid residues) expressed in bacterial system assessed as enzyme activity at 10 uM by KINOMEScan assay; design: scale not given: the % may be the effect or the level left
Chain of MAP kinase-activated protein kinase 2 (Homo sapiens) (P49137 whole entry, looked up, the tested form may be a part): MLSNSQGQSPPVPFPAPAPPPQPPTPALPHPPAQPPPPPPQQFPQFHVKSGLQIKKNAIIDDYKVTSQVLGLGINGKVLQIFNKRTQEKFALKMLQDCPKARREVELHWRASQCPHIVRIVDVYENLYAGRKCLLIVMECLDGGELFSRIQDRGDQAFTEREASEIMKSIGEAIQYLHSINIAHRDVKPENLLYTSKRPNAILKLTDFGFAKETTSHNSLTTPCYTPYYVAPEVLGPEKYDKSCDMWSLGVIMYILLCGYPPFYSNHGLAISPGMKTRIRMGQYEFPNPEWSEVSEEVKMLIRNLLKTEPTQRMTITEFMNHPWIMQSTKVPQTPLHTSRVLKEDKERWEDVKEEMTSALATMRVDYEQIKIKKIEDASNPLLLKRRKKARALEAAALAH
In short: as §3

[22] = target: Cyclin-dependent kinase 9 (Homo sapiens) (UniProt P50750); test: Inhibition of full length human CDK9 expressed in bacterial system assessed as enzyme activity at 10 uM by KINOMEScan assay; design: scale not given: the % may be the effect or the level left
In short: as §2

[23] = target: Tyrosine-protein kinase JAK3 (Homo sapiens) (UniProt P52333); test: Inhibition of human JAK3 JH1 catalytic domain (781 to 1124 amino acid residues) assessed as enzyme activity at 10 uM by KINOMEScan assay; design: scale not given: the % may be the effect or the level left
In short: as §3

[24] = target: Serine/threonine-protein kinase ULK2 (Homo sapiens) (UniProt Q8IYT8); test: Inhibition of human ULK2 (1 to 301 amino acid residues) assessed as enzyme activity at 10 uM by KINOMEScan assay; design: scale not given: the % may be the effect or the level left
In short: as §1

[25] = target: Tyrosine-protein kinase BTK (Homo sapiens) (UniProt Q06187); test: Inhibition of full length human BTK assessed as enzyme activity at 10 uM by KINOMEScan assay; design: scale not given: the % may be the effect or the level left
In short: as §2

[26] = target: RAC-alpha serine/threonine-protein kinase (Homo sapiens) (UniProt P31749); test: Inhibition of human Akt1 expressed in bacterial system assessed as enzyme activity at 10 uM by KINOMEScan assay; design: scale not given: the % may be the effect or the level left
In short: as §2

Molecule `O=C1C2=C(C(=O)c3c(O)ccc(O)c31)[C@@H](O)[C@@H](O)[C@@H](O)C2` has a % of MOE kinase hits [1] of 43%, an Activity [2] of 99% and an Activity [3] of 100%. For the same molecule, the Activity [4] was 79%, the Activity [5] was 57% and the Activity [6] was 90%. For the same molecule, the Activity [7] was 100%, the Activity [8] was 100% and the Activity [9] was 100%. The pIC50 [10] was 5.09, the Activity [11] was 100% and the Activity [12] was 92%. The Activity [13] was 100%, the Activity [14] was 100% and the Activity [15] was 60%. For the same molecule, the % of MOE kinase hits [16] was 7%, the % of MOE kinase hits [17] was 7% and the Activity [18] was 76%. For the same molecule, the Activity [19] was 86%, the % of MOE kinase hits [20] was 14% and the Activity [21] was 93%. The Activity [22] was 100%, the Activity [23] was 61% and the Activity [24] was 88%. For the same molecule, the Activity [25] was 100% and the Activity [26] was 100%.
